Compound activity deposited in PubChem by several laboratories.
In the library only some 2.9% were active in any assay of this set; here they are far more common.
DDE Tn6 FP inh: disrupts Tn6 cyclic peptide binding to fibrin D-Dimer-E complex | P02675 | Fibrin DD(E) TRITC-Tn6 fluorescence polarization displacement | inhibition, % at 8.3 µM | hit rate 0.21% among 370,000;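 active = inhibition above a per-campaign cutoff: mean of compounds within control limits plus 3 SD, cut at about 15% in these data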
CRFR2-BP ag: CRF-BP/CRF-R2 complex agonism; activation, % at 13.2 µM; HEK293 CRF-R2/CRF-BP, calcium dye fluorescence (FLIPR); percent of saturating CRF peptide response; hit rate 0.46% among 350,000;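 active = activation of at least 50%, plus an integration ratio under a set limit after plate pattern correction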
DDE Tn7 FP inh: inhibitors of Tn7 peptide binding to human fibrin DD(E); FP displacement of FITC-Tn7 peptide from fibrin DD(E); 0% = median of compound wells per plate; P02675; hit rate 0.13% among 370,000; inhibition, % at 8.3 µM;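 active = inhibition above the mean of compounds falling within the control limits plus 3 SD of them, cut at about 14% in these data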
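Also added: labelled Tn7 tracer, 0.1 µM; Assay system: human fibrin DD(E) protein; Amount: 2 µM fibrin DD(E); Schedule: 10 min compound pre-incubation, 3 h probe incubation at room temperature; Repeats: one replicate per compound; Read-out basis: percent inhibition; Measured by: fluorescence polarization of the labelled Tn7 tracer.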
KLK7 zymogen act: activators of human kallikrein-7 zymogen | activation, % at 7 µM | purified proKLK7, EDANS-DABCYL substrate fluorescence; 100% is mature enzyme control, 0% vehicle | hit rate 0.9% among 370,000;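 active = activation above the mean of all tested compounds plus 3 SD, computed per campaign excluding outliers beyond control limits, cut at about 13% in these data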
CRFBP-R2 block: antagonists of CRF-binding protein/CRF-R2 receptor complex. HEK293 CRF-R2/CRF-BP, CRF-induced calcium fluorescence. inhibition, % at 11.8 µM. hit rate 0.59% among 350,000;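 active = inhibition of the ligand-induced calcium signal above about 50% at the single tested concentration, limit read from the data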
NRP1-CendR mod: modulators of CendR peptide binding to human neuropilin-1. inhibition, % at 25 µM. hit rate 0.85% among 360,000. FAM-RPARPAR peptide binding to NRP-1, fluorescence polarization;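 active = inhibition or corrected inhibition above about 18%, plus a signal ratio from 0.5 to 1.5, limit read from the data, passing the limit was not always enough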
Target sequence (O14786 whole entry, looked up): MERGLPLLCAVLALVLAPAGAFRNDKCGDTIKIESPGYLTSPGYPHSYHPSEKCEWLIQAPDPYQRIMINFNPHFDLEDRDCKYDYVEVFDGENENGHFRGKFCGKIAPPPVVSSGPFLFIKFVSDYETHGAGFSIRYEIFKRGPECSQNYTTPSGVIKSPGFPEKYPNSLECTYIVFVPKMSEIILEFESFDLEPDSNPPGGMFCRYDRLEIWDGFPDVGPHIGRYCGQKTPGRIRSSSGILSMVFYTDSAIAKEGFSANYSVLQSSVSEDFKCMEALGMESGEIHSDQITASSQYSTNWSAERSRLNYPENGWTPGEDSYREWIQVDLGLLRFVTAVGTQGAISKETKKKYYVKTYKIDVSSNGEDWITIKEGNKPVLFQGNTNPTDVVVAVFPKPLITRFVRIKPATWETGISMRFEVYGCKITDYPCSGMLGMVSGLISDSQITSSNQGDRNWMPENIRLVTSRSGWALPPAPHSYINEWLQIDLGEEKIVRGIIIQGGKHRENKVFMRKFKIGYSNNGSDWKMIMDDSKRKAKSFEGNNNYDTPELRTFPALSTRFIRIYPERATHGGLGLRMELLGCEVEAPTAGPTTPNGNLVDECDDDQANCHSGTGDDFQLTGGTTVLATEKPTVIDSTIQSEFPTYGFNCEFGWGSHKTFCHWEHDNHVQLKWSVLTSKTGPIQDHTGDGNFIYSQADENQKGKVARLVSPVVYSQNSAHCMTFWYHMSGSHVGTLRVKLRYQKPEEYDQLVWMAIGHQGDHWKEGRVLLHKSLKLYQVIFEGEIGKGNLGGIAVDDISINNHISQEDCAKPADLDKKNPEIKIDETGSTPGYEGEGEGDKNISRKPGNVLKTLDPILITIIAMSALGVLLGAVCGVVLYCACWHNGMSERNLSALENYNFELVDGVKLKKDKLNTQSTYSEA
Hits are given with their value; i = inactive; nt = no result shown.

SMILES | DDE Tn6 FP inh | CRFR2-BP ag | DDE Tn7 FP inh | KLK7 zymogen act | CRFBP-R2 block | NRP1-CendR mod
CN(C)c1ccc(-c2nn3c(-c4ccco4)nnc3s2)cc1 | i | nt | i | i | nt | nt
COc1ccc(OC)c(NC(=O)Nc2ccc(O)c3ccccc23)c1 | i | i | i | i | i | 25.2
COc1cccc(NC(=O)Nc2nc(SC)ns2)c1 | i | i | i | i | i | i
CCn1c(Oc2ccc(F)cc2)nc2c1c(=O)n(C)c(=O)n2C | i | i | i | i | i | i
COC(=O)/C=C1/S/C(=N/NC(=O)c2ccc(Cl)cc2Cl)NC1=O | i | i | i | i | 51 | i
CCOc1ccccc1NC(=O)C1CCCCN1S(=O)(=O)c1ccc(F)cc1 (stereo not drawn) | i | i | i | i | i | i
O=C(N=C1N(Cc2ccccc2)C[C@]2(C=C3CCCCC3n3c(=O)n(-c4ccccc4)c(=O)n32)N1C(=O)OCc1ccccc1)c1ccccc1 (stereo partly drawn) | i | nt | i | i | nt | nt
N#Cc1ccc(CN(Nc2ccccc2)c2ccccc2)cc1 | i | i | i | i | 56 | i
CC(=O)c1ccc(NC(=O)NC2CCCCN(Cc3cccc(Cl)c3)C2=O)cc1 (stereo not drawn) | i | nt | i | i | nt | nt
Cc1c(OCC(=O)NCCN2CCOCC2)ccc2c3c(c(=O)oc12)CCC3 | i | i | i | i | 115 | i
CCOC(=O)C(=CNc1ccc(N2CCCCC2)c(S(=O)(=O)Nc2ccccc2OC)c1)C(=O)OCC | i | i | i | i | i | 36
COc1ccc(/C=C2/SC(=S)N(NS(=O)(=O)c3ccccc3)C2=O)cc1 | i | i | i | i | i | i
CCOc1ccc(C2C(C#N)=C(N)N3C(=C2C#N)Sc2ccccc23)cc1 (stereo not drawn) | nt | 93 | nt | nt | i | i
O=C(CSc1nnc(Cc2ccccc2)n1Cc1ccccc1)NCc1ccco1 | i | i | i | i | i | 30
O=C1NC(=O)C2(CCCc3ccc(N(CCO)CCO)cc32)N1 (stereo not drawn) | i | nt | i | i | nt | nt
COC(=O)[C@]12C[C@H](CC(=O)N3CCCCC3)C(=O)N(CCc3ccc(OC)c(OC)c3)C1=C[C@H](COCc1ccccc1)O[C@@H]2C | i | nt | i | i | nt | nt
Cn1c(SCC(=O)N/N=C/c2ccc([N+](=O)[O-])s2)nnc1-c1ccccc1 | i | i | i | i | i | i
COc1ccc(/C=C/c2c([N+](=O)[O-])c(=O)n(C)c(=O)n2C)cc1O | i | i | i | i | 52.1 | i
O=C(NC1CCCC1)c1cc2nc(-c3ccccc3)cc(-c3ccccc3)n2n1 | i | i | i | i | i | i
CN(c1ccccc1)S(=O)(=O)c1cccc(NC(=O)CSc2nncn2C)c1 | i | i | i | i | i | 24
CSc1ccccc1NC(=O)COC(=O)c1c[nH]c(=O)[nH]c1=O | i | 112 | i | i | i | i
CC(C)N1CCc2c(sc(NC(=O)c3ccc4ccccc4c3)c2C(N)=O)C1 | i | 124.3 | i | i | i | i
COc1ccccc1-[n+]1c(C)cc(/C=C2\Sc3ccccc3N2C)cc1C | i | 174.7 | i | i | i | i
Cc1ccc(-n2c(C)cc(C)c(C#N)c2=O)cc1C | i | i | i | i | i | 29.6
COC[C@H]1CCCN1c1ccc2c(c1)O[C@H]1CCN(C1)S2(=O)=O | i | nt | i | i | nt | nt
SMILES | DDE Tn6 FP inh | CRFR2-BP ag | DDE Tn7 FP inh | KLK7 zymogen act | CRFBP-R2 block | NRP1-CendR mod
COc1ccc(F)cc1-c1cc(C(=O)NCc2ccc(C(F)(F)F)cc2)[nH]n1 | i | nt | i | i | nt | i
O=C(NCCC1=CCCCC1)c1ccc(=O)oc1 | i | i | i | i | i | 51
CC(=O)N[C@@H]1C[C@@H]2O[C@H](CO)CC[C@@H]2O[C@@H]1CCc1ccc(C#CC2(O)CCCC2)cc1 | i | nt | i | i | nt | nt
NCCCC[C@H]1CN=C(N)N1CCC12CC3CC(CC(C3)C1)C2 | i | i | i | i | i | 37.5
Cc1cccn2c(=O)c3cc(C(=O)NCC(C)C)sc3nc12 | i | i | i | i | i | i
Brc1ccc2ncnc(Nc3cccc4ccccc34)c2c1 | i | i | i | i | i | i
OC(c1ccccc1)(c1nc(-c2ccc3c(c2)OCO3)cs1)C(F)(F)F (stereo not drawn) | i | nt | i | i | nt | i
O=C1/C(=C\c2ccc(Br)cc2)SC(=S)N1NS(=O)(=O)c1ccccc1 | i | i | i | i | 58.4 | i
O=C(O)C1CC(=O)N(Cc2ccccc2)C1 (stereo not drawn) | i | i | i | i | i | i
